From publication PMC7658073 (Clinical Pharmacokinetics, 2020)
Like-named read-outs stand apart in the source and are kept apart here.

Columns and labels:
[1] = Phase I DDI study with mefenamic acid; type: in vivo, human
OATP1B1 [2] = molecular target: T1, OATP1B1 (Homo sapiens, UniProt Q9Y6L6); assay: Inhibitory potency towards OATP1B1; type: in vitro ADME
T1 sequence (Q9Y6L6 1-691): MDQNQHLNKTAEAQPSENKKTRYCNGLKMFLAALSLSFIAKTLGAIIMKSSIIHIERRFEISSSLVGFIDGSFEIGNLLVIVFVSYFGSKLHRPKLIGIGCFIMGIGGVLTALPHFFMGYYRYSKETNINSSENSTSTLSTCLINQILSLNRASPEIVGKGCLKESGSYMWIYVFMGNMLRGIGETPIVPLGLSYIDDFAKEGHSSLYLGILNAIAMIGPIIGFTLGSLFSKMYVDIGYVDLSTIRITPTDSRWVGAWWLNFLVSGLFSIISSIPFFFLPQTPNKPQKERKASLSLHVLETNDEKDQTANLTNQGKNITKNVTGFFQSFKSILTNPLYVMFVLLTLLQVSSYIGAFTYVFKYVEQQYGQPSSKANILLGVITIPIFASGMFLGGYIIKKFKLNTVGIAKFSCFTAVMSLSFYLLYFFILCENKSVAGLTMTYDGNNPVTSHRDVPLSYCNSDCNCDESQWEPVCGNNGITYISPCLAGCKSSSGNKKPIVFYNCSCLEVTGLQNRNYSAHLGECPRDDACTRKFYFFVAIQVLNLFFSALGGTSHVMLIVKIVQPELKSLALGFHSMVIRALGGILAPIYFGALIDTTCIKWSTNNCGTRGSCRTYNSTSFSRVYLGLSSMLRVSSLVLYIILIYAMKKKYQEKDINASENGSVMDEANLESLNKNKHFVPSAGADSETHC

[3] = Phase I DDI study with ketoconazole; type: in vivo, human
How it was run: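 Randomized, open-label, two-fold crossover in healthy men. Ketoconazole 200 mg BID orally for 3 days, given before and with a single oral 1.25 mg dose of test compound, fed, versus test compound alone.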

[4] = Phase I DDI study with aspirin; type: in vivo, human; conditions: with aspirin 500 mg vs vericiguat 15 mg SD alone, fasting
[5] = Phase I DDI study with sacubitril/valsartan; type: in vivo, human; conditions: administered with sacubitril/valsartan
OATP1B1 [6] = molecular target: T1, OATP1B1; assay: Substrate properties towards OATP1B1; type: in vitro ADME
[7] = molecular target: T2, organic cation transporter 2 (Homo sapiens, UniProt O15244); assay: Inhibitory potency towards OCT2; type: in vitro ADME
T2 sequence (O15244 1-555): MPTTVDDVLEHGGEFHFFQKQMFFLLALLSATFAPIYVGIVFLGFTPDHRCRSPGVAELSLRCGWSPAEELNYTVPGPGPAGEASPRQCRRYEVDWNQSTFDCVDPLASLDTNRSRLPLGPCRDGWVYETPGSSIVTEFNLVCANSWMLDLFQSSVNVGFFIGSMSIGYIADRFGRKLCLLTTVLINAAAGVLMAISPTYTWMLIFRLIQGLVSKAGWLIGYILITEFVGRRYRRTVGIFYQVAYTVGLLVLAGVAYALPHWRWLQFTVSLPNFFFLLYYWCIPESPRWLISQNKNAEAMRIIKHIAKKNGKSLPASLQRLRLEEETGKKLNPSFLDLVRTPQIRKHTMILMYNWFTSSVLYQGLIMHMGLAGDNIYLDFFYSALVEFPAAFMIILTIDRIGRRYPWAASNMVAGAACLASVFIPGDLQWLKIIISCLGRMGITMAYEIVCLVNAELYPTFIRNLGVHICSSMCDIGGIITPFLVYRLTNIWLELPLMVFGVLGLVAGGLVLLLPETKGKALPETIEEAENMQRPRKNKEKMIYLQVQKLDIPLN

UGT2B7 = molecular target: T3, UGT2B7 (Homo sapiens, UniProt P16662); assay: Inhibitory potency towards UGT isoforms: UGT2B7; type: in vitro ADME
T3 sequence (P16662 24-529): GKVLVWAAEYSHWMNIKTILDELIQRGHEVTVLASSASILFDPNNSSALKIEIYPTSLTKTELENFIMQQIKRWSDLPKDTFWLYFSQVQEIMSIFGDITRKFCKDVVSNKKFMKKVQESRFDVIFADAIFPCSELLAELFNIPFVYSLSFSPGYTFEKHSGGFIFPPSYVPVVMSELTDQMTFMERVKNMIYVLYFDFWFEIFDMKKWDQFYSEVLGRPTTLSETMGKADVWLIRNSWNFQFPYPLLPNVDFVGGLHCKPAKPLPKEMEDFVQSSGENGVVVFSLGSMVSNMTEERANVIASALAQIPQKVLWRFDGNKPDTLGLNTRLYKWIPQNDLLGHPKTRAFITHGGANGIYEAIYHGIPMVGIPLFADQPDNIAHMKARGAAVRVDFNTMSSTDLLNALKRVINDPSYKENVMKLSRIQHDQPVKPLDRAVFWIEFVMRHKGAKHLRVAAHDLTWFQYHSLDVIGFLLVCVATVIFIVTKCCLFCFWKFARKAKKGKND

UGT1A4 = molecular target: T4, UGT1A4 (Homo sapiens, UniProt P22310); assay: Inhibitory potency towards UGT isoforms: UGT1A4; type: in vitro ADME
T4 sequence (P22310 29-534): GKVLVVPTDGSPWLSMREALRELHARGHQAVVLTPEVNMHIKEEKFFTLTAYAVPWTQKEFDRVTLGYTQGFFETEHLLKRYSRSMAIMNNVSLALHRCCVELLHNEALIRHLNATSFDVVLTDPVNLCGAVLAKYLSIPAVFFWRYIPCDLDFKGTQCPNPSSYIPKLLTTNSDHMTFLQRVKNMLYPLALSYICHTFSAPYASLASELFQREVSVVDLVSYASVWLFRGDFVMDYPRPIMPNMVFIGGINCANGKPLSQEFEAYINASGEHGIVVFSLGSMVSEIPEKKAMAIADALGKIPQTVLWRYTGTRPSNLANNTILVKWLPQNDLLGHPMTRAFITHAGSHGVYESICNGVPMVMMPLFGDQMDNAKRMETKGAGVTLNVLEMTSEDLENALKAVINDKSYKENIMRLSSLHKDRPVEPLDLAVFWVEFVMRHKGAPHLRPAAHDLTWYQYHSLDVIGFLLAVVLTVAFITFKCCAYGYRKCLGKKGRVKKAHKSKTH

[8] = system: major cytochrome P450 (CYP) isoforms; conditions: human liver microsomes; cited from earlier work
[9] = cited from earlier work
[10] = with mefenamic acid vs vericiguat 2.5 mg SD alone, fed
[11] = with ketoconazole 200 mg BID vs vericiguat 1.25 mg SD alone, fed

COC(=O)Nc1c(N)nc(-c2nn(Cc3ccccc3F)c3ncc(F)cc23)nc1N [Vericiguat]
Increase in AUC of vericiguat ([1]; inhibition of UGT1A9 by mefenamic acid): 20% | AUC of vericiguat, point estimate of treatment ratio [1, 10]: 1.197 | Cmax of vericiguat, point estimate of treatment ratio [1, 10]: 0.967 | IC50 (OATP1B1 [2]): ~16 µM | Increase in vericiguat exposure (AUC) ([3]; co-administration with ketoconazole 200 mg twice daily): 13% | AUC of vericiguat, point estimate of treatment ratio [3, 11]: 1.126 | Cmax of vericiguat, point estimate of treatment ratio [3, 11]: 1.109 | AUC of vericiguat, point estimate of treatment ratio [4]: 0.949 | Cmax of vericiguat, point estimate of treatment ratio [4]: 0.933 | Decrease in AUC0–24 of vericiguat [5]: about 7% | Decrease in Cmax of vericiguat [5]: ~9% | Substrate of OATP1B1 (OATP1B1 [6]): not a substrate | IC50 [7]: > 5 µM | IC50 (UGT2B7): > 50 µM | IC50 (UGT1A4): > 50 µM | Inhibitory effects on major cytochrome P450 (CYP) isoforms [8]: no inhibitory effects | Increase in AUC after administration with food compared to without ([9]; vericiguat alone): approximately 44% | Increase in Cmax after administration with food compared to without ([9]; vericiguat alone): ~41% | Geometric coefficient of variation in AUC ([9]; with food): 19% | Oral bioavailability ([9]; with food): 93% | Geometric coefficient of variation in AUC ([9]; without food): 41%
